Compound activity: PubChem BioAssay, several laboratories
Scp-1 inhibitor = blocks human Scp-1 phosphatase activity | Q9GZU7 | Recombinant Scp1, phosphopeptide, malachite green phosphate absorbance | inhibition, % at 20 µM | 0.88% of 340,000 active | AID 493091;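 active = inhibition above about 50% at 20 µM, limit read from the data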;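 also: plate controls were DMSO wells with enzyme for no effect and wells lacking enzyme for full effect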
Target sequence (Q9GZU7 76-261 limits assumed): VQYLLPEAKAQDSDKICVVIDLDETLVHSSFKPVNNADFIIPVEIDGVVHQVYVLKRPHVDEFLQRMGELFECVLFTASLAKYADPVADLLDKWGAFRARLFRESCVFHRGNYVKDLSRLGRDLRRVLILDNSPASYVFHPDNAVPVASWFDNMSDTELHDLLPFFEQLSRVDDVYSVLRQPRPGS
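assay system = SCP-1 phosphatase catalytic domain, residues 76-261 | buffer or medium = 50 mM Tris acetate pH 5.5, 0.005% Tween-20, 10 mM MgCl2 | incubation = enzyme reaction 45 min at room temperature, colour 5 min, stabilisation 30 min | signal = Phosphate-binding colour reagent, absorbance read at 630 nm | measure = % inhibition at 20 µM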
STEP block = blocks human striatal-enriched tyrosine phosphatase | 0.25% of 360,000 active | inhibition, % at 20 µM | recombinant STEP, OMFP fluorogenic substrate, fluorescence;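 active = inhibition at 20 µM, scaled per plate between control wells, above about 37%, limit read from the data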;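 also: 0% = DMSO with enzyme and substrate and 100% = substrate only without enzyme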
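System: STEP phosphatase, cell-free reaction; Buffer or medium: Bis-Tris pH 6.0 buffer with DTT, detergent; Incubation: 20 min at room temperature, dark; Measured by: fluorescence, 480/540 nm.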
DNMT1 block = DNMT1 (human) enzyme inhibition; 0.83% of 360,000 active; AID 588458; inhibition (reported as % activation of signal), % at 10 µM; DNMT1 molecular beacon, Hinp1I cleavage, fluorescence; in the data active = inhibition above about 50%
GRK2 inh = human GRK2 inhibition via aptamer displacement. bead flow cytometry, FAM-aptamer displacement from GRK2. inhibition of aptamer binding, % at 10 µM. 0.59% of 330,000 active. AID 488847;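 active = inhibition of aptamer binding above 40%, roughly 3 SD of noise, on plates passing a quality check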;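 also: median bead fluorescence of bound FAM aptamer so fluorescent compounds give negative values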
LMPTP block = LMPTP (human) inhibition; inhibition, % at 20 µM; 0.22% of 360,000 active; recombinant LMPTP-A, OMFP fluorogenic substrate, fluorescence intensity;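 active = compounds that cut the enzyme signal by at least half of the control window in the single-dose screen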;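 also: plate controls were DMSO wells with enzyme plus substrate for no effect and substrate without enzyme for full effect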
Target sequence (P24666 whole entry, looked up): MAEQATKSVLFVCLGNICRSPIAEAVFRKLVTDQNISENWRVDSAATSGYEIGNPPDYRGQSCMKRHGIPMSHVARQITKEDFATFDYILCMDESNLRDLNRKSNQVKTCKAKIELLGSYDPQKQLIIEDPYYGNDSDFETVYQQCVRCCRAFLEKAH
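Test system – LMPTP-A enzyme · Amount – LMPTP-A at 0.625 nM final in the reaction · Buffer or medium – Bis-Tris pH 6.0, DTT, detergent · Reagent – OMFP 400 µM · Doses – single 20 µM dose · Schedule – reaction 50 min, room temperature, dark · Detection – fluorescence intensity of OMFP turnover product · Evaluation – percent inhibition versus substrate-only and uninhibited controls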
SUMO1-SIM PPI = modulators of human SUMO1-mediated protein-protein interactions; P63165; 0.33% of 360,000 active; SUMO1 binding to a labelled peptide, TR-FRET, 1 h; inhibition, % at 20 µM; in the data active = inhibition above about 37%
Target sequence (P63165 whole entry, looked up): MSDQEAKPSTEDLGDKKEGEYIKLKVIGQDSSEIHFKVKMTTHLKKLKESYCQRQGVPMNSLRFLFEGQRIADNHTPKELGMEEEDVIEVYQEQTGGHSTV
* = called active by the depositor; / = not tested or not shown. This is a sample that favours compounds with a hit; in the whole collection about 2.1% have one here.

SMILES	Scp-1 inhibitor	STEP block	DNMT1 block	GRK2 inh	LMPTP block	SUMO1-SIM PPI
COc1ccc(/C=C2\C(=O)NCC(=O)N2Cc2ccccc2)cc1	-18	-1	0	4	0	-2
Cc1ccccc1C(=O)N1CCN(c2ccc(NC(=O)c3ccc4c(c3)OCCO4)cc2)CC1	-2	0	-5	4	0	-4
CC(=O)c1cn(C)c(=O)c2ccccc12	-23	1	0	2	-2	2
CCN1C(=O)c2cccc3c(N)ccc(c23)C1=O	17	-108	124*	2	-11	-105
Cc1sc2nc3c4ccccc4c(NCc4ccco4)nn3c(=O)c2c1C	-5	-1	1	8	5	75*
COc1ccc(C2(C(=O)NCCc3ccccc3)CCCC2)cc1OC	-2	2	-2	0	0	4
O=C1Nc2ccccc2/C1=C/c1cnc(-c2ccccc2)[nH]1	-3	-5	27	0	18	43*
O=C(/C=C/c1ccc(Cl)cc1Cl)N1CCN(c2ccc([N+](=O)[O-])c(N3CCOCC3)c2)CC1	-1	-5	-6	6	9	-4
COc1ccccc1/C=N/NC(=O)c1cc2c(ccc3ccccc32)o1	5	0	-4	0	4	-9
CCCC[C@@H]1CNC(=O)C(=O)N1CCCC	/	/	/	/	17	49*
Cc1ccc(CNC(=O)CCn2cc(-c3ccc(F)cc3)nc2-c2ccncc2)cc1	0	2	-4	0	-2	2
Cn1c(=O)c(C(=O)NNC(=O)c2ccc(Br)cc2)c(O)c2ccccc21	-10	1	0	47*	1	9
CCOC(=O)[C@@H](C)N(C(=O)OC(C)(C)C)S(=O)(=O)N(Cc1ccccc1)[C@H](C(=O)OC)C(C)C	-15	4	8	/	3	2
C[C@H](CO)N1C[C@H](C)[C@H](CN(C)C(=O)Nc2ccnc(N3CCOCC3)c2)OCc2cnnn2CCCC1=O	/	-2	4	/	0	6
CC(C)[C@H](NC(=O)c1ccccc1Cl)C(=O)OCC(=O)NCc1ccc2c(c1)OCO2	-6	-2	4	42*	-1	-4
C=C1c2cccc(O)c2C(O)=C2C(=O)[C@]3(O)C(O)=C(C(N)=O)C(=O)[C@@H](N(C)C)[C@@H]3[C@@H](O)[C@H]12	39	25	90*	0	88*	72*
O=C(O)CCCN1C(=O)/C(=C\c2ccco2)SC1=S	29	12	58*	/	2	29
O=C(NC1CCCCC1)C(c1ccccc1)n1c(=O)c(-c2ccco2)nc2ccccc21 (stereo not given)	/	/	/	/	2	-2
O=C(N/N=C/c1cc(Br)cc([N+](=O)[O-])c1O)c1ccc(NC(=O)c2ccc(F)cc2)cc1	89*	98*	-12	1	61*	6
O=C(NNC(=O)c1ccccc1-c1ccccc1C(=O)O)c1ccccc1	-4	4	3	2	0	0
CNc1nc(-c2ccccc2)[n+](-c2ccc(C)cc2)s1	83*	-3	4	4	-1	0
OCCNc1c2ccccc2nc2ccccc12	-8	6	59*	1	19	-17
Cc1cc(NCCCCCCCNc2cc(C)nc3cc([N+](=O)[O-])ccc23)c2ccc([N+](=O)[O-])cc2n1	32	18	40	/	91*	129*
Cc1ccc(N=Nc2c(N)[nH]n3c(=O)cc(-c4ccccc4)nc23)cc1	36	21	-25	0	70*	-9
Cc1ccc(Cl)cc1NC(=O)Nc1cccs1	1	-1	-5	1	0	2
SMILES	Scp-1 inhibitor	STEP block	DNMT1 block	GRK2 inh	LMPTP block	SUMO1-SIM PPI
O=C(/C=C/c1ccc([N+](=O)[O-])cc1)Oc1ccc(/C=N/NC(=O)c2ccncc2)cc1	-7	2	5	0	47	47*
NS(=O)(=O)c1ccc(-c2ccc(/C=C3\C(=O)Nc4cc(Cl)ccc43)o2)cc1	-11	0	-14	/	22	48*
CCOc1ccc(-c2nnc(-c3snc(-c4ccc(F)cc4)c3N=CN(C)C)o2)cc1	5	-1	1	1	-1	47*
COc1cccc(CN(C(=O)/C=C/c2ccco2)C2CCS(=O)(=O)C2)c1 (stereo not given)	7	-1	-2	1	1	-8
O=C(Nc1cccc(-c2nc3ncccc3o2)c1)c1sc2ccccc2c1Cl	2	10	42	0	50*	1
Cn1c(-c2ccc(F)cc2)cc2onc(-c3c(F)cccc3Cl)c2c1=O	-7	/	/	52*	/	/
O=C(NCc1ccco1)c1cccc2c1C(=O)c1ccc(/C=C/c3ccccc3)cc1S2(=O)=O	75*	-2	13	13	5	-10
CC(=O)C1CCC2C3CCC4CC(=O)CCC4(C)C3C=CC12C (stereo not given)	-10	3	6	/	1	6
Cc1cccc(N(C)c2cc(-c3ccc(F)cc3)nc3ccnn23)c1	/	-3	11	/	1	0
COc1ccc(N(C(=O)c2snc(C(N)=O)c2N)C(C(=O)NCc2ccc(F)cc2)c2ccc(O)cc2)cc1 (stereo not given)	-10	-1	-10	6	3	-9
CC[C@@]1(C(=O)OC)N[C@H](CN(C)C(=O)Nc2ccc(OC)cc2)[C@@H]2C(=O)N(C)C(=O)[C@@H]21	-8	4	-2	4	-2	-1
COc1ccc(-n2nc(C(=O)NCC(=O)NCCCN3CC(C)CC(C)C3)c3ccccc3c2=O)cc1 (stereo not given)	-2	1	4	0	0	-16
O=C1CSC(c2ccccn2)N1c1ccc(F)cc1F (stereo not given)	-6	-3	0	3	-3	3
CC(=O)N[C@H](Cc1c[nH]c2ccccc12)C(=O)O	-6	2	2	1	-1	3
CCCC(=O)N1CCC1(C)C(=O)NS(=O)(=O)c1ccc(C(C)(C)C)cc1 (stereo not given)	/	0	-4	/	-1	-2
Cc1ccc(S(=O)(=O)/N=C2\C=C(Nc3cccc(C(=O)O)c3)C(=O)c3ccccc32)cc1	-7	3	60*	3	8	39
O=C(NCCOC(=O)Nc1cccc2ccccc12)OCc1ccccc1	-19	-1	-5	/	0	-6
